Assays:
[1] = target: Bromodomain-containing protein 3 (Homo sapiens) (UniProt Q15059); assay: Binding affinity to BRD3 bromodomain 1 (unknown origin) at 20 uM by Alpha screen assay relative to control
[2] = target: Bromodomain-containing protein 2 (Homo sapiens) (UniProt P25440); assay: Binding affinity to BRD2 bromodomain 1 (unknown origin) at 20 uM by Alpha screen assay relative to control
[3] = target: Bromodomain-containing protein 2 (Homo sapiens) (UniProt P25440); assay: Binding affinity to BRD2 bromodomain 2 (unknown origin) at 20 uM by Alpha screen assay relative to control
[4] = target: Bromodomain-containing protein 4 (Homo sapiens, UniProt O60885); assay: Binding affinity to recombinant human His-tagged BRD4 bromodomain 1 expressed in […] insect cells using biotinylated H4(1 to 21)K5/8/12/16Ac peptide as substrate at 20 uM preincubated for 30 mins followed by substrate addition and measured after 30 mins by Alpha screen assay relative to control
[5] = target: Bromodomain testis-specific protein (Homo sapiens) (UniProt Q58F21); assay: Binding affinity to BRDT bromodomain 1 (unknown origin) at 20 uM by Alpha screen assay relative to control
A549 [6] = assay: Antiproliferative activity against human A549 cells incubated for 48 hrs by MTT assay; type: functional, cell-based; settings: A549, 48 h
Summary of the method: (§1)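 Cells kept in DMEM or RPMI 1640 with 10% FBS at 37 °C, 5% CO2. MTT added for 4 h at 37 °C, formazan dissolved in DMSO, OD read at 570 nm. Survival % taken relative to blank and control wells. Triplicate runs; IC50 from curve fit.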

PANC-1 = assay: Antiproliferative activity against human PANC1 cells incubated for 48 hrs by MTT assay; type: functional, cell-based; settings: PANC-1, 48 h; summary of the method: as §1
A549 [7] = assay: Inhibition of BET in human A549 cells assessed as downregulation of c-Myc protein expression level incubated for 48 hrs by western blot analysis; type: cell-based
Summary of the method: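 A549 cells seeded at 400000 per well, grown overnight in 10% FBS medium, then given serially diluted compound for 48 h. c-Myc in lysates detected with a mouse monoclonal antibody; GAPDH used as loading control.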

A549 [8] = assay: Induction of apoptosis in human A549 cells assessed as early apoptotic cells at 0.3 uM incubated for 48 hrs by annexin V-FITC/PI double staining based flow cytometric analysis (reference value: 1.76%); type: functional
A549 [9] = assay: Induction of apoptosis in human A549 cells assessed as late apoptotic cells at 1.0 uM incubated for 48 hrs by annexin V-FITC/PI double staining based flow cytometric analysis (reference value: 0.039%); type: functional
A549 [10] = assay: Induction of apoptosis in human A549 cells assessed as necrotic cells at 1.0 uM incubated for 48 hrs by annexin V-FITC/PI double staining based flow cytometric analysis (reference value: 0%); type: functional
A549 [11] = assay: Induction of apoptosis in human A549 cells assessed as necrotic cells at 3.0 uM incubated for 48 hrs by annexin V-FITC/PI double staining based flow cytometric analysis (reference value: 0%); type: functional
A549 [12] = assay: Induction of apoptosis in human A549 cells assessed as viable cells at 5.0 uM incubated for 48 hrs by annexin V-FITC/PI double staining based flow cytometric analysis (reference value: 98.2%); type: functional; settings: A549, 48 h, read-out: Activity
A549 [13] = assay: Induction of apoptosis in human A549 cells assessed as late apoptotic cells at 5.0 uM incubated for 48 hrs by annexin V-FITC/PI double staining based flow cytometric analysis (reference value: 0.039%); type: functional
[14] = Metabolic stability in human liver microsomes assessed as half life at 1 uM measured for 0.025 to 2 hrs in presence of betaNADPH by LC-MS/MS analysis; type: ADME, Microsome
Summary of the method: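 1 μM compound incubated at 37 °C with human liver microsomes (0.5 mg/mL), 1.7 mM β-NADPH and 3.3 mM MgCl2 in 0.1 M phosphate buffer pH 7.4, with DMSO below 0.1%. Remaining parent measured by LC-MS/MS; half-life from concentration-time regression.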

[15] = AUC (0 to t) in Sprague-Dawley rat at 2.5 mg/kg, iv measured for 0.083 to 24 hrs by LC-MS/MS/MS analysis; type: ADME, organism-based; design: time upper 24 hr, dose 2.5 mg/kg, time lower 0.083 hr, route intravenous; settings: in vivo
[16] = Half life in Sprague-Dawley rat at 2.5 mg/kg, iv measured for 0.083 to 24 hrs by LC-MS/MS analysis; type: ADME, organism-based; settings: in vivo
[17] = Tmax in Sprague-Dawley rat at 2.5 mg/kg, iv measured for 0.083 to 24 hrs by LC-MS/MS analysis; type: ADME, organism-based; settings: in vivo
[18] = MRT (0 to t) in Sprague-Dawley rat at 2.5 mg/kg, iv measured for 0.083 to 24 hrs by LC-MS/MS analysis; type: ADME, organism-based; settings: in vivo
[19] = Apparent clearance in Sprague-Dawley rat at 2.5 mg/kg, iv measured for 0.083 to 24 hrs by LC-MS/MS analysis; type: ADME, organism-based; settings: in vivo, read-out: CL(app) (converted)
[20] = Cmax in Sprague-Dawley rat at 2.5 mg/kg, iv measured for 0.083 to 24 hrs by LC-MS/MS analysis; type: ADME, organism-based; design: dose 2.5 mg/kg, route intravenous; settings: in vivo
[21] = AUC (0 to t) in Sprague-Dawley rat at 10 mg/kg, po measured for 0.083 to 24 hrs by LC-MS/MS analysis; type: ADME, organism-based; design: time 0.083-24 hr, dose 10 mg/kg, route oral; settings: in vivo
[22] = AUC (0 to infinity) in Sprague-Dawley rat at 10 mg/kg, po measured for 0.083 to 24 hrs by LC-MS/MS analysis; type: ADME, organism-based; design: dose 10 mg/kg, route oral, time infinity; settings: in vivo
[23] = Half life in Sprague-Dawley rat at 10 mg/kg, po measured for 0.083 to 24 hrs by LC-MS/MS analysis; type: ADME, organism-based; settings: in vivo
[24] = Tmax in Sprague-Dawley rat at 10 mg/kg, po measured for 0.083 to 24 hrs by LC-MS/MS analysis; type: ADME, organism-based; settings: in vivo
[25] = Volume of distribution at steady state in Sprague-Dawley rat at 10 mg/kg, po measured for 0.083 to 24 hrs by LC-MS/MS analysis; type: ADME, organism-based; settings: in vivo
[26] = Cmax in Sprague-Dawley rat at 10 mg/kg, po measured for 0.083 to 24 hrs by LC-MS/MS analysis; type: ADME, organism-based; design: dose 10 mg/kg, route oral; settings: in vivo
A549 [27] = assay: Induction of cell cycle arrest in human A549 cells assessed as accumulation at […] phase at 1.0 uM incubated for 48 hrs by BrdU/PI staining based flow cytometric analysis; type: functional
Summary of the method: (§2)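 Subconfluent A549 cells exposed 48 h to 0.3–5.0 μM with DMSO vehicle control. Pulse-labelled with 10 μM BrdU for 30 min at 37 °C before harvest. Fixed in 70% ethanol, denatured in 2 M HCl, neutralised, then stained with fluorescein anti-BrdU antibody and propidium iodide. Analysed by flow cytometry with 488 nm excitation.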

A549 [28] = assay: Induction of cell cycle arrest in human A549 cells assessed as accumulation at […] phase at 3.0 uM incubated for 48 hrs by BrdU/PI staining based flow cytometric analysis; type: functional; summary of the method: as §2
A549 [29] = assay: Induction of cell cycle arrest in human A549 cells assessed as accumulation at […] phase at 5.0 uM incubated for 48 hrs by BrdU/PI staining based flow cytometric analysis; type: functional; summary of the method: as §2
A549 [30] = assay: Induction of cell cycle arrest in human A549 cells assessed as increase in accumulation at G1 phase incubated for 48 hrs by BrdU/PI staining based flow cytometric analysis; type: functional; summary of the method: as §2

Sequence of Bromodomain-containing protein 2 (Homo sapiens) (P25440 whole entry, looked up): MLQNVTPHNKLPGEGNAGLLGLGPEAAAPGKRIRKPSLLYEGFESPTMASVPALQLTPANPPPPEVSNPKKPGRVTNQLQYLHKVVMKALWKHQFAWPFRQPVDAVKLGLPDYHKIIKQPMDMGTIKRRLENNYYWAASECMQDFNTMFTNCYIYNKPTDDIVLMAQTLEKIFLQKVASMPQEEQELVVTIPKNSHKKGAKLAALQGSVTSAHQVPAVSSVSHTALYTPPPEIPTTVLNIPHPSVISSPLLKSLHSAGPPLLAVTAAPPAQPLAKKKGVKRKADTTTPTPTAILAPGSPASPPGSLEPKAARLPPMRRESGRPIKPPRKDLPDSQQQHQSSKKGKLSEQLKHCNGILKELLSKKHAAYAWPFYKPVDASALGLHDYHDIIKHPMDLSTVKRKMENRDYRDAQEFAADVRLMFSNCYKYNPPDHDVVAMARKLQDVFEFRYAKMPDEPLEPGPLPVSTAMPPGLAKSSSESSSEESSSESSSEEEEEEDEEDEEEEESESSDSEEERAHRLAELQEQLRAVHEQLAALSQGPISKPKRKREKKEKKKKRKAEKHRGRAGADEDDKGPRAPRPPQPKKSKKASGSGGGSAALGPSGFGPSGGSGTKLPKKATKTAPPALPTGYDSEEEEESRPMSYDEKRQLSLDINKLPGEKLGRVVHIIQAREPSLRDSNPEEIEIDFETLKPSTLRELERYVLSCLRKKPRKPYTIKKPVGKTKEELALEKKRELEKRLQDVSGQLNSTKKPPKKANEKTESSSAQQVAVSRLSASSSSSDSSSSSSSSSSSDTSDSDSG
Sequence of Bromodomain-containing protein 3 (Homo sapiens) (Q15059 2-726 limits assumed): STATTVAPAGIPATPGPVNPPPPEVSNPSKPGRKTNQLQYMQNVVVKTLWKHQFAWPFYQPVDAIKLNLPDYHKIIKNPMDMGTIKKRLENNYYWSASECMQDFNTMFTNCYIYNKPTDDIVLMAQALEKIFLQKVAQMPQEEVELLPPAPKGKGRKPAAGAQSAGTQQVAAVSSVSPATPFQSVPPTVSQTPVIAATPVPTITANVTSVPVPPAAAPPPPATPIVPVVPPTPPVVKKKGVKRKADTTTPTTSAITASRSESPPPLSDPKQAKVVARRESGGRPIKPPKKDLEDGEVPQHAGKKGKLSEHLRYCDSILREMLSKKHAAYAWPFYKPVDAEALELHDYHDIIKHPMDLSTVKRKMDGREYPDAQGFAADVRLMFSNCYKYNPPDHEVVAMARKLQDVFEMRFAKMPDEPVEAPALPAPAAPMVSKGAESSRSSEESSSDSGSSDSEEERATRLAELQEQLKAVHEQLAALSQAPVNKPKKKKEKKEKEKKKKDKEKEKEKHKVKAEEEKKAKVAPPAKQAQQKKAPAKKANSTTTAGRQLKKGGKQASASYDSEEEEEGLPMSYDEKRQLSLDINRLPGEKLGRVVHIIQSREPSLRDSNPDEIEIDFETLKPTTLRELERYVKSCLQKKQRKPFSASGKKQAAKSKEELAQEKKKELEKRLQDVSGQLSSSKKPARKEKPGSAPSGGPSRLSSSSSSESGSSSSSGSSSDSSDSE

Compound: COc1ccc(Cl)cc1S(=O)(=O)Nc1ccc2[nH]c(=O)c3ccccc3c2c1
- Activity [1]: > 70%
- Activity [2]: > 70%
- Activity [3]: > 70%
- Activity [4]: > 70%
- Activity [5]: > 70%
- IC50 (A549 [6]): 750 nM
- IC50 (PANC-1): 6.7 µM
- inhibition (A549 [7]): Dose-dependent effect
- Activity (A549 [8]): 27.7%
- Activity (A549 [9]): 6.13%
- Activity (A549 [10]): 0.044%
- Activity (A549 [11]): 0%
- viability at 5 µM (A549 [12]): 19.7%
- Activity (A549 [13]): 8.25%
- half-life at 1 µM [14]: 250 min
- AUC(0-t) [15]: 383 ng·h/mL
- half-life [16]: 623 min
- Tmax [17]: 4.98 min
- MRT last [18]: 7.93 h
- clearance [19]: 85.8 mL/min/kg
- Cmax [20]: 96.9 ng/mL
- AUC(0-t) [21]: 566 ng·h/mL
- AUC(0-inf) [22]: 670 ng·h/mL
- half-life [23]: 232 min
- Tmax [24]: 5.33 h
- Vdss [25]: 97.34 L/kg
- Cmax [26]: 52.4 ng/mL
- Activity (A549 [27]): 70.3%
- Activity (A549 [28]): 76.42%
- Activity (A549 [29]): 81.66%
- Activity (A549 [30]): Dose-dependent effect

— ChEMBL document CHEMBL4351018, “Novel phenanthridin-6(5H)-one derivatives as potent and selective BET bromodomain inhibitors: Rational design, synthesis and biological evaluation” (Eur J Med Chem, 2019)
